# Compounds with a hit are over-represented: about 4.2% of the library has one in this group of screens.
# AI-2 QS mod: Vibrio harveyi AI-2 quorum sensing modulation | Vibrio harveyi JMH597 AI-2 luminescence/OD600 ratio, 9 h; hits give low values; strain lacks LuxN and CqsS sensors; 0 = neutral-control median | activity change, % at 7.5 µM | 300,000 tested, 0.4% active | AID 2094; in the data active means activity change below about -75%, passing the limit was not always enough; inconclusive means no clear call, values can overlap the other calls;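 further: luminescence divided by OD600 gain over 9 h not by final OD600 alone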
# Mot1-301 SUMO: inhibitors of SUMOylation pathway: yeast Mot1-301 growth rescue. S. cerevisiae Mot1-301 growth rescue, ATP luminescence, 38.5C; percent above DMSO median, 100 means doubled. growth rescue, % at 18.8 µM. 320,000 tested, 1% active. AID 2716;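 active means every valid replicate shows activation above 250% relative to neutral control wells; inactive means the rest, any valid replicate at or below 250%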;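 further: OY570 slx delta 5 strain wells were the positive control but not used for scaling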
# KCNQ1 inh: inhibitors of human KCNQ1 potassium channel; P51787; CHO-K1 KCNQ1, FluxOR thallium flux fluorescence; hits give high values; B-score at 10 µM; 310,000 tested, 1.3% active; AID 2642;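 active means compounds whose thallium flux B-score, printed positive for inhibition, exceeds three library SD while starting fluorescence stays within three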;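 further: channel opened by potassium depolarization with thallium stimulus after 20 min compound exposure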
# KCNQ1 act: human KCNQ1 channel potentiation or activation; B-score at 10 µM; 310,000 tested, 0.35% active; CHO-K1 KCNQ1, thallium flux FluxOR fluorescence; hits give high values; P51787;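 active means fluorescence ratio B-score, a plate-corrected score, at least three library SD, with initial intensity B-score within 5 SD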
#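 System: CHO-K1 cells stably expressing KCNQ1 / Medium: assay buffer for compound exposure, DMSO matched across wells / Reagent: thallium- and potassium-containing depolarizing buffer / Compound: one concentration, matched DMSO / Incubation: 20 min compound pretreatment at room temperature / Measured by: kinetic FluxOR fluorescence, 10 s baseline plus 110 s post-stimulus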
# Cl transport mod: modulators of human KCC2 chloride dependent transport; Q9H2X9; KCC2 cells, thallium flux FluoZin-2 fluorescence; B-score of Tl+ flux slope (higher = more flux/activation; lower = inhibition) at 10 µM; 190,000 tested, 2.2% active; AID 1456;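 active means thallium flux slope and its plate-corrected score both differing from the plate sample mean at a set confidence after two filtering rounds, in either direction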;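 further: slope of fluorescence scaled to starting intensity during 10 to 20 s after thallium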
# hERG protect: compounds protecting human hERG from proarrhythmic drug block. Q12809. CHO-hERG, FluxOR thallium flux, dofetilide IC70 present. activation (rescue from dofetilide block), less the hit threshold, % at 10 µM. 310,000 tested, 0.51% active;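 active means activation above the mean of controls blocked by dofetilide plus 5 SD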;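 further: thallium influx through hERG after potassium depolarization seen as dye fluorescence rise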
# Target sequence (Q12809 whole entry, looked up): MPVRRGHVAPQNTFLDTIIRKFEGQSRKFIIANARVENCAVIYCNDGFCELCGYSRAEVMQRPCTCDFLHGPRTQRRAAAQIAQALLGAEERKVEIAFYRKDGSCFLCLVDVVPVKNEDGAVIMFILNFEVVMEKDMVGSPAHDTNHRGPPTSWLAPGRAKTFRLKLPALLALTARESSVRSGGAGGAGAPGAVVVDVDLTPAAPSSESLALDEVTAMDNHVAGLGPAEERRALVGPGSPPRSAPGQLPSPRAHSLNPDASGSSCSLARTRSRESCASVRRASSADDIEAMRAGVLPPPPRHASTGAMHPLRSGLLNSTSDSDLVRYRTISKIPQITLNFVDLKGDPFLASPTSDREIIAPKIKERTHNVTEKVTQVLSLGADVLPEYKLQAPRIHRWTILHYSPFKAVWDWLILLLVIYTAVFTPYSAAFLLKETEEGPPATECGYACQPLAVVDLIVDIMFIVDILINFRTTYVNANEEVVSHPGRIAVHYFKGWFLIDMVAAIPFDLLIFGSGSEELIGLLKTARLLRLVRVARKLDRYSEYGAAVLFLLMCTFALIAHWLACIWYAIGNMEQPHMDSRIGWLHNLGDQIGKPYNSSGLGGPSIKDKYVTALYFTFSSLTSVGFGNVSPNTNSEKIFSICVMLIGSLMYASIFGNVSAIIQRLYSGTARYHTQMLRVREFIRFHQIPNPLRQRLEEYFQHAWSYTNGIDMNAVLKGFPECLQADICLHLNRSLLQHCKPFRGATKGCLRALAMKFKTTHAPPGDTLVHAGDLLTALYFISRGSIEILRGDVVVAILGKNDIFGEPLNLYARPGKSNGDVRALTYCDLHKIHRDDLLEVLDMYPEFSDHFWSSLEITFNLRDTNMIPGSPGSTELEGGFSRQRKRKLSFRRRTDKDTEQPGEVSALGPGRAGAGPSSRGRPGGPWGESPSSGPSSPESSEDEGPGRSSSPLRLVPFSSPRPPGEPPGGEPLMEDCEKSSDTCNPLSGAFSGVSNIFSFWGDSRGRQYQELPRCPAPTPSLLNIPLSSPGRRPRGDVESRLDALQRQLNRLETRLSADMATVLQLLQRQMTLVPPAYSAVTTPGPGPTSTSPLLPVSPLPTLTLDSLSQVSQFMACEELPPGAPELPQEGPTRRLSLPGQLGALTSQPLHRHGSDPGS
# KCC2 secondary: confirmation of human KCC2 transport modulators; 3,700 tested, 15% active; normalised thallium flux (F/F0 slope) at 10 µM; HEK293-KCC2, thallium flux, FluoZin2 fluorescence; hits give high values; AID 1713; shares compounds with Cl transport mod;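 active means thallium flux slope above the same plate's solvent-only control mean plus 3 SD; inconclusive means the two replicate wells disagree; inactive means no significant difference from solvent-only control wells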
# KCC2 bumet counter: bumetanide-insensitive thallium flux in KCC2 cells with ouabain, counter-screen. normalized thallium flux at 10 µM. HEK293-KCC2 + bumetanide/ouabain, thallium flux FluoZin2; hits give high values. AID 1714. 3,700 tested, 49% active. shares compounds with Cl transport mod;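 active means thallium entry rate above the same plate's blocked-transporter control wells by more than 3 SD; inconclusive means the two repeat wells disagree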;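 further: raw slope of fluorescence over initial fluorescence between 10 and 20 s after thallium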
# KCC2 sec2: KCC2 (human) modulation, second secondary assay. AID 1715. normalized thallium flux at 10 µM. HEK293-KCC2, thallium flux FluoZin2 fluorescence; actives lie on both sides; F/F0 rise rate, 10–20 s post-thallium. 3,700 tested, 23% active. shares compounds with Cl transport mod;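 active means thallium flux slope more than 3 SD above or below the plate's solvent-only control mean, mostly below; inconclusive means the two repeat wells disagreed; inactive means no significant shift from solvent-only controls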;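 further: raw slope with 0.1% DMSO as baseline and bumetanide as block control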
# HEK293 Tl flux: acts in parental HEK cells, KCC2 counter-screen; thallium flux rate (normalised fluorescence) at 10 µM; 3,700 tested, 46% active; HEK293 parental cells, thallium flux FluoZin2, ouabain; baseline-ratio fluorescence slope, 10–20 s after thallium; AID 1716; shares compounds with Cl transport mod;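 active means thallium flux rate significantly above the same plate's solvent-only control wells, beyond their mean plus 3 SD; inconclusive means the two replicate wells gave conflicting results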
# KCC2 retest ouab: modulates human KCC2 on retest with ouabain; shares compounds with Cl transport mod; HEK293-KCC2, thallium flux FluoZin2 fluorescence; bidirectional: low = inhibitor, high = activator; raw Tl+ flux slope (below DMSO = inhibition, above = activation) at 10 µM; 3,700 tested, 48% active;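 active means thallium flux slope beyond 3 SD from same-plate DMSO control mean in most replicates, usually higher, sometimes lower; inconclusive means repeat tests gave conflicting results; inactive means no significant difference from controls in most replicates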;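 further: slope of initial-normalized fluorescence between seconds 10 and 20 after thallium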
# HEK counter2: counter-screen for KCC2 modulators: effect in parental HEK293 cells. shares compounds with Cl transport mod. thallium flux FluoZin-2 fluorescence slope. thallium flux slope at 10 µM. 3,700 tested, 33% active;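 active means thallium flux slope above the same plate's solvent-control mean plus 3 SD in both duplicate wells; inconclusive means duplicate wells that disagreed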;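 further: run without ouabain in cells lacking the KCC2 cotransporter; slope of fluorescence scaled to its starting value between 10 and 20 s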
# Starred values were filed as active, the others as inactive; i = inactive; u = inconclusive; x = not tested or not shown.
SMILES,AI-2 QS mod,Mot1-301 SUMO,KCNQ1 inh,KCNQ1 act,Cl transport mod,hERG protect,KCC2 secondary,KCC2 bumet counter,KCC2 sec2,HEK293 Tl flux,KCC2 retest ouab,HEK counter2
CCCCCCC(=O)NNC(=O)c1c(O)c2ccccc2n(CC)c1=O,9,7,i,i,5.6*,-7,0.0064,0.017*,0.034,0.017*,0.025*,0.016*
O=C(c1nc2ccccn2c1CNCCCn1cccn1)N1CCCC1,9,-20,i,i,1.2,-18,x,x,x,x,x,x
C/C(Cl)=C\Cn1c(O)c(N=NC(N)=S)c2cc(Br)ccc21,4,x,i,19*,36*,26*,0.0059,0.029*,0.054*,0.043*,0.062*,0.03*
CC(=O)OCCCNc1cc(SCc2ccco2)c2nonc2c1[N+](=O)[O-],34,-14,i,i,0.029,-7,x,x,x,x,x,x
Cc1cc(NC(=O)CN2C(=O)c3ccccc3S2(=O)=O)no1,-3,5,i,i,x,-7,x,x,x,x,x,x
Cc1cc(C(=O)COC(=O)CCc2nc3ccccc3s2)c(C)n1C,6,648,i,i,-3.2*,-7,0.0069,u,0.023*,0.0063,0.016*,0.0088
COc1ccc(CCNc2oc(COc3ccccc3F)nc2C#N)cc1OC,x,6,x,x,-4*,x,0.0061,u,0.026*,0.0062*,0.015*,u
C/C(=N\NC(=O)CNc1cccc(C(F)(F)F)c1)c1ccc(Br)cc1,7,2,i,i,-0.046,-6,x,x,x,x,x,x
O=C(NCCCCc1ccccc1)C1CC(c2ccccc2[N+](=O)[O-])=NO1 (configuration not stated),1,-3,i,i,-6.4*,-9,0.006,0.0046,0.021*,0.0074,0.013*,0.0092
O=S(=O)(NCc1ccco1)c1ccc2c(c1)Cc1ccccc1-2,26,31,i,i,-4*,-15,0.0062,0.0045,0.027,u,u,0.011
CCOC(=O)C1=NN(C(=O)COc2ccccc2)C(O)(c2ccc(Cl)cc2)C1 (configuration not stated),36,-19,i,i,6.7*,-11,0.012*,0.029*,0.03,0.013*,0.026,u
Cc1ccc(-n2cc(CN3CCC(O)(c4ccccn4)CC3)c(-c3ccc(F)cc3)n2)cc1,19,-9,i,i,-0.73,-25,x,x,x,x,x,x
COc1ccc(/C=C/C(=O)NC(=S)N2CCN(c3ccccn3)CC2)cc1,67,13,i,i,5.9*,-6,0.0054,0.024*,0.032,0.013*,u,0.015*
Cc1ccc(OCc2n[nH]c(=S)n2-c2ccccc2)cc1C,-13,-10,i,i,47*,-6,0.0068,0.069*,0.043*,0.02*,0.049*,0.024*
COc1ccc2oc(C(=O)NCCN3CCOCC3)c(C)c2c1OC,8,14,i,i,x,-2,x,x,x,x,x,x
CC(C)OC(=O)CSc1ncnc2c1cnn2Cc1ccccc1,27,0,i,i,-3.6*,-7,0.0096,0.0072,0.032,0.0074,0.019,0.011
COC(=O)/C(=C\Nc1ccc(Cl)c2ccccc12)c1ncc(C(F)(F)F)cc1Cl,10,22,i,i,0.099,-6,x,x,x,x,x,x
Cc1ccc(C(=O)CSc2n[nH]c(C)n2)cc1,18,-4,i,i,0.086,-26,x,x,x,x,x,x
O=C(NCc1ccccc1Cl)c1ccc(Br)o1,10,231,i,i,1.2,-18,x,x,x,x,x,x
COc1ccc(CN2CCN(Cc3ccc4cc(F)ccc4n3)CC2CCO)c(C)c1C (configuration not stated),5,15,i,i,x,-8,x,x,x,x,x,x
CN1CCN(C(=O)C(C(=O)c2ccc(F)cc2)n2ccccc2=O)CC1 (configuration not stated),-5,8,i,i,0.63,-11,x,x,x,x,x,x
COCCCn1c(SCC(=O)Nc2nnc(C)s2)nnc1-c1ccoc1C,14,-5,i,i,x,-6,0.0073,0.005,0.034,0.0081,0.019,0.011
O=C(CSc1nnc(SCc2cccc3ccccc23)s1)c1ccc2c(c1)OCO2,-1,0,i,8*,x,-8,u,0.028*,0.04*,0.034*,0.032*,0.035*
COc1cc(/C=C/C(=O)OCC(=O)N2c3ccccc3NC(=O)C2(C)C)cc(OC)c1OC,x,2,x,x,x,x,x,x,x,x,x,x
COc1ccccc1NC(=O)c1ccc(COc2ccccc2OC)o1,19,6,i,i,-3.7*,3,0.0054,u,u,0.0067,u,0.011
SMILES,AI-2 QS mod,Mot1-301 SUMO,KCNQ1 inh,KCNQ1 act,Cl transport mod,hERG protect,KCC2 secondary,KCC2 bumet counter,KCC2 sec2,HEK293 Tl flux,KCC2 retest ouab,HEK counter2
Cc1ccc(-n2c(-c3ccccc3)c[n+]3c2CCC3)cc1,5,x,i,i,0.91,-16,x,x,x,x,x,x
CCn1c2ccc(C)cc2c2nnc(NN)nc21,32,16,i,i,-6.9*,-10,0.01,u,0.034,0.0075,0.023,0.011
COc1ccc(C2=CSC3=NNC4(CCCCC4)NN23)cc1,23,x,i,i,-0.43,-6,x,x,x,x,x,x
CCOc1ccccc1C1CC(c2ccc(F)cc2)Nc2nc(N)nn21 (configuration not stated),7,-21,i,i,-3.4*,-5,0.0061,0.0051,0.027,0.0078,0.017,0.011
S=C(NC1CC1)NC1CCCc2ccccc21 (configuration not stated),-1,-4,i,i,1.3,-23,x,x,x,x,x,x
NC(=O)C1CCN(Cc2ccc(OCc3ccccc3)cc2)CC1,-10,8,i,i,x,-3,x,x,x,x,x,x
